ChEMBL document CHEMBL4396897, “Potent 5-Cyano-6-phenyl-pyrimidin-Based Derivatives Targeting DCN1-UBE2M Interaction” (J Med Chem, 2019)
The source made the active and inactive calls. The calls are words filed in the database; no cut-off is given here.

How the values were obtained:
[1] = biological target: T1, DCN1-like protein 1 (Homo sapiens, UniProt Q96GG9); test: Binding affinity to N-terminal His6-tagged recombinant human DCN1 expressed in Escherichia coli BL21-AI assessed as reduction in DCN1-FAM-labelled N-terminal acetylated UBE2M (1 to 12 residues) protein-protein interaction after 30 mins by fluorescence polarization competitive binding assay
T1 sequence (Q96GG9 whole entry, the tested form may be a part): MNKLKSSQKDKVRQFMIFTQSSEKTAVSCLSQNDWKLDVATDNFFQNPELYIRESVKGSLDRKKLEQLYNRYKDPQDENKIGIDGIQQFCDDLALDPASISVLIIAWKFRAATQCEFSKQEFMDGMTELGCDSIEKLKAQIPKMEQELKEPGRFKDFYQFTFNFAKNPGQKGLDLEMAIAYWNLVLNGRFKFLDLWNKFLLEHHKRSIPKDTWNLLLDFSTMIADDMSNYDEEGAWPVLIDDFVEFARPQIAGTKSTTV

[2] = biological target: T1, DCN1-like protein 1; test: Binding affinity to N-terminal GST tagged recombinant human DCN1 (58 to 259 residues) expressed in Escherichia coli BL21(DE3) assessed as reduction in DCN1-FAM-labelled N-terminal acetylated UBE2M (1 to 21 residues) protein-protein interaction after 30 mins by HTRF assay
[3] = test system: KYSE-70 cell line; test: Antiproliferative activity against human KYSE-70 after 72 hrs by MTT assay; type: functional, cell-based; details: KYSE-70, 72 h
Procedure, shortened: (§1)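 MTT viability assay: cells seeded at 2~5×10^3 per well, exposed to serial dilutions of compound for 72h, then MTT (5 mg/mL in PBS) added for 4h at 37°C. Formazan dissolved in DMSO and read at 490nm. IC50 reported as mean ± SD of three independent experiments.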

[4] = test system: PC-9; test: Antiproliferative activity against human PC9 by MTT assay; type: functional, cell-based; procedure, shortened: as §1
[5] = test system: SMMC-7721; test: Antiproliferative activity against human SMMC7721 after 72 hrs by MTT assay; type: functional, cell-based; details: SMMC-7721, 72 h; procedure, shortened: as §1
[6] = test system: PC-3; test: Antiproliferative activity against human PC3 after 72 hrs by MTT assay; type: functional, cell-based; details: PC-3, 72 h; procedure, shortened: as §1
[7] = test system: MCF7; test: Antiproliferative activity against human MCF7 after 72 hrs by MTT assay; type: functional, cell-based; details: MCF7, 72 h; procedure, shortened: as §1
[8] = biological target: DCN1-like protein 1/NEDD8-conjugating enzyme Ubc12 (Homo sapiens) (UniProt Q96GG9+P61081); test: Inhibition of DCN1-UBE2M protein-protein interaction in human NCI-H1975 cells assessed as stabilization of DCN1 at 10 uM incubated for 5 hrs at 53 degC by cellular thermal shift assay; type: cell-based
DCN1-like protein 1/NEDD8-conjugating enzyme Ubc12 (Homo sapiens), sequence (P61081 whole entry, looked up): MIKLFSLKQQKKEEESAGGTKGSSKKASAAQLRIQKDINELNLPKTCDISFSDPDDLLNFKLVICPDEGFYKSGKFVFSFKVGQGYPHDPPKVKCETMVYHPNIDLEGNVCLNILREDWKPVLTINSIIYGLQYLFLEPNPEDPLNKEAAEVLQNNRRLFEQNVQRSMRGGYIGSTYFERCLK
DCN1-like protein 1/NEDD8-conjugating enzyme Ubc12 (Homo sapiens), sequence (Q96GG9 whole entry, looked up): as the sequence (Q96GG9 whole entry, the tested form may be a part) above
Procedure, shortened: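 H1975 cells exposed to 10µM compound or 1‰ DMSO for 3-5h (5h in legend), collected, aliquoted and heated 10 min across 43–61°C. Cells lysed by three liquid-nitrogen freeze-thaw cycles and centrifuged at 12,000×g for 20 min. Soluble DCN1 in supernatant quantified by Western blot band intensity; at least three experiments.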

Structure (SMILES)	IC50 [1] [µM]	IC50 [2] [µM]	IC50 [3] [µM]	IC50 [4] [µM]	IC50 [5] [µM]	IC50 [6] [µM]	IC50 [7] [µM]	inhibition [8]
CCCSc1nc(Sc2nccs2)c(C#N)c(-c2ccc(Cl)cc2)n1	> 10	> 10						
C#CCSc1nc(Sc2nnnn2C)c(C#N)c(-c2ccc(Cl)c(Cl)c2)n1	0.943	0.339						
C#CCSc1nc(Sc2nnnn2CCN(C)C)c(C#N)c(-c2ccc3oc(=O)ccc3c2)n1	0.666	0.815						
C#CCSc1nc(Sc2nccs2)c(C#N)c(-c2cccc(Cl)c2)n1	0.362	0.14						
C#CCSc1nc(Sc2nc3ccccc3s2)c(C#N)c(-c2cc(OC)c(OC)c(OC)c2)n1	> 10	> 5	> 20	> 20	> 20	> 20	> 20	
N#Cc1c(Sc2nccs2)nc(SCc2cn(Cc3ccccc3)nn2)nc1-c1ccc(Cl)cc1	> 10	> 10						
C#CCSc1nc(Sc2nccs2)c(C#N)c(-c2ccc(Cl)cc2)n1	0.0366	0.096	5.35	4.13	6.04	3.62	3.23	
C#CCSc1nc(Sc2ccccn2)c(C#N)c(-c2cc(OC)c(OC)c(OC)c2)n1	> 10	> 2.5	> 10	> 20	> 20	> 10	> 10	
C#CCSc1nc(Sc2nnnn2C)c(C#N)c(-c2cccc(Cl)c2)n1	0.644	0.291						
C#CCSc1nc(-c2cc(OC)c(OC)c(OC)c2)c(C#N)c(N2CCSCC2)n1	> 10	> 5						
C#CCSc1nc(-c2cc(OC)c(OC)c(OC)c2)c(C#N)c(N2CCOCC2)n1	> 10	> 10						
C#CCSc1nc(Sc2nnnn2C)c(C#N)c(-c2ccc(Cl)cc2)n1	0.0785	0.102						
C#CCSc1nc(Sc2ccc(N)s2)c(C#N)c(-c2cc(OC)c(OC)c(OC)c2)n1	0.196	0.066						
C#CCSc1nc(Sc2nnc(N)s2)c(C#N)c(-c2cc(OC)c(OC)c(OC)c2)n1	0.821	0.107						
C#CCSc1nc(Sc2nnnn2C)c(C#N)c(-c2ccccc2)n1	> 20	> 20						
C#CCSc1nc(Sc2nccs2)c(C#N)c(-c2ccc(Cl)c(Cl)c2)n1	0.063	0.112						
C#CCSc1nc(Sc2nccs2)c(C#N)c(-c2ccc3oc(=O)ccc3c2)n1	0.789	0.202						
C#CCSc1nc(Sc2nnnn2CCN(C)C)c(C#N)c(-c2cccc(Cl)c2)n1	0.106	0.38	5.32	6.48	8.64	3.54	4.12	
C=CC(=O)Nc1ccccc1CN(C(=O)Nc1cccc(C(F)(F)F)c1)C1CCN(C(C)CCC)CC1 (centres undefined)			17.9	5.59	16.2	25.3	10.2	
C#CCSc1nc(Sc2nccs2)c(C#N)c(-c2ccc[nH]2)n1	> 20	> 10	> 20	> 20	> 20	> 20	> 20	
C#CCSc1nc(Sc2nnnn2C)c(C#N)c(-c2c[nH]c3ccccc23)n1	> 20	> 10						
C#CCSc1nc(Sc2nc[nH]n2)c(C#N)c(-c2cc(OC)c(OC)c(OC)c2)n1	1.22	> 5	> 20	> 20	> 20	> 20	> 20	
C#CCSc1nc(Sc2nccs2)c(C#N)c(-c2cc(OC)c(OC)c(OC)c2)n1	0.141	0.077						

Structure (SMILES)	IC50 [1] [µM]	IC50 [2] [µM]	IC50 [3] [µM]	IC50 [4] [µM]	IC50 [5] [µM]	IC50 [6] [µM]	IC50 [7] [µM]	inhibition [8]
C#CCSc1nc(Sc2nnnn2CCN(C)C)c(C#N)c(-c2ccc(C)cc2)n1	0.109	0.12						
C#CCSc1nc(Sc2nccn2C)c(C#N)c(-c2cc(OC)c(OC)c(OC)c2)n1	> 10	> 2.5						
C=CCSc1nc(Sc2nccs2)c(C#N)c(-c2ccc(Cl)cc2)n1	> 10	> 10						
C#CCSc1nc(Sc2nccs2)c(C#N)c(-c2ccncc2)n1	1.48	1.06						
C#CCSc1nc(Sc2nnnn2C)c(C#N)c(-c2ccc[nH]2)n1	> 20	> 10						
C#CCSc1nc(-c2cc(OC)c(OC)c(OC)c2)c(C#N)c(N2CCCCC2)n1	> 10	> 5						
C#CCSc1nc(-c2cc(OC)c(OC)c(OC)c2)c(C#N)c(N2CCNCC2)n1	> 10	> 5						
C#CCSc1nc(Sc2nnnn2C)c(C#N)c(-c2cccs2)n1	> 20	> 10						
C#CCSc1nc(Sc2nnnn2CCN(C)C)c(C#N)c(-c2ccc(Cl)c(Cl)c2)n1	0.391	0.172						
C#CCSc1nc(Sc2nnnn2C)c(C#N)c(-c2ccc(C(C)C)cc2)n1	1.09	0.369						
C#CCSc1nc(Sc2nnc(C)s2)c(C#N)c(-c2cc(OC)c(OC)c(OC)c2)n1	0.153	0.134						
C#CCSc1nc(Sc2nnnn2CCN(C)C)c(C#N)c(-c2ccc(Cl)cc2)n1	0.0635	0.123	6.56	5.3	7.34	7.17	6.18	
C#CCSc1nc(Sc2nnnn2C)c(C#N)c(-c2cccc(OC)c2)n1	3.15	1.02						
C#CCSc1nc(Nc2nnnn2C)c(C#N)c(-c2cc(OC)c(OC)c(OC)c2)n1	> 10	> 10						
C#CCSc1nc(Sc2nnnn2C)c(C#N)c(-c2cc(OC)c(OC)c(OC)c2)n1	0.36	0.25						
C#CCSc1nc(Sc2nnnn2C)c(C#N)c(-c2ccc3oc(=O)ccc3c2)n1	1.25	0.82						
C#CCSc1nc(Sc2nccs2)c(C#N)c(-c2ccc(Br)cc2)n1	0.552	0.189	10.9	12.1	3.99	8.53	11.6	
C#CCSc1nc(Nc2cccc(C(F)(F)F)c2)c(C#N)c(-c2cc(OC)c(OC)c(OC)c2)n1	> 10	> 10						
C#CCSc1nc(Nc2ccc(OC)cc2)c(C#N)c(-c2cc(OC)c(OC)c(OC)c2)n1	> 10	> 10						
C#CCSc1nc(Sc2nc(C)cs2)c(C#N)c(-c2cc(OC)c(OC)c(OC)c2)n1	> 10	> 10	> 20	> 20	> 20	> 20	> 20	inactive
C#CCSc1nc(Sc2nnnn2CCN(C)C)c(C#N)c(-c2cc(OC)c(OC)c(OC)c2)n1	0.591	0.199						
C#CCSc1nc(Sc2nc(C)c(C)s2)c(C#N)c(-c2cc(OC)c(OC)c(OC)c2)n1	> 10	> 10	> 20	> 20	> 20	> 20	> 20	
